# GSK3 alpha inh = blocks human GSK-3 alpha kinase | ADP-Glo luminescence, 60 min | inhibition, % at 10 µM | actives 0.1% (n = 320,000) | AID 2650;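 active means more than half of replicates show inhibition above 20%; inconclusive means some but at most half of replicates above 20% inhibition; inactive means no replicate shows inhibition above 20%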;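 further: GST-tagged GSK-3 alpha with peptide substrate and 25 µM ATP; 0% = DMSO neutral wells and 100% = GW8510 positive control wells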
# AI-2 QS mod = Vibrio harveyi AI-2 quorum sensing modulation; Vibrio harveyi JMH597 AI-2 luminescence/OD600 ratio, 9 h; stronger effect = lower value; strain lacks LuxN and CqsS sensors; 0 = neutral-control median; activity change, % at 7.5 µM; actives 0.4% (n = 300,000); AID 2094; in the data active means activity change below about -75%, passing the limit was not always enough; inconclusive means no clear call, values can overlap the other calls;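 further: luminescence divided by OD600 gain over 9 h not by final OD600 alone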
# Rce1 inhib = yeast Ras-converting enzyme inhibition | Q03530 | yeast membranes, quenched prenylated peptide cleavage fluorescence | calls only | actives 0.27% (n = 290,000) | AID 2563;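 active means fall in fluorescence gain of 50% or more versus controls, with final raw signal at or below 3038400; inconclusive means same 50% fall but final raw signal above 3038400; inactive means fall in fluorescence gain under 50%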;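 further: plate controls were neutral control wells for no effect and wells lacking membranes for full effect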
# STK33 kinase inh = human STK33 kinase inhibition | Q9BYT3 | purified STK33, MBP phosphorylation, ADP-Glo luminescence | inhibition, % at 10 µM | actives 0.073% (n = 320,000);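 active means inhibition at or above 25%, using the most active replicate where run in duplicate; inactive means inhibition below 25%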
# Target sequence (Q9BYT3 whole entry, looked up): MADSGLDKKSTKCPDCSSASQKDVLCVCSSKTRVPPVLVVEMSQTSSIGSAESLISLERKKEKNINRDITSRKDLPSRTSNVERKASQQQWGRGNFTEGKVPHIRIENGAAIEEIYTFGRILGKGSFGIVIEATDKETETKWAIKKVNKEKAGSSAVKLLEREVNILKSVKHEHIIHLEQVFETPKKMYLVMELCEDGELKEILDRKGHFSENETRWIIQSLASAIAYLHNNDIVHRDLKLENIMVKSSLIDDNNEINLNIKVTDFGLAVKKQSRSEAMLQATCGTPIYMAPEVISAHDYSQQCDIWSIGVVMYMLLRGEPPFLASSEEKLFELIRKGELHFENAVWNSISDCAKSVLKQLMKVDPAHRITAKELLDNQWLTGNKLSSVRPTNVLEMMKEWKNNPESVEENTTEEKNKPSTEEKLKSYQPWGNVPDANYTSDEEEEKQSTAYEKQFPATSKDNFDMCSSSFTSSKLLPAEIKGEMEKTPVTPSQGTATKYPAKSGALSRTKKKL
# DYRK1A inh = inhibitors of rat Dyrk1A kinase; Q63470; ADP-Glo luminescence, NFATc1 peptide; inhibition, % at 12.5 µM; actives 0.43% (n = 310,000); in the data active means inhibition above about 50%;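 further: plate controls were vehicle with enzyme for no effect and no enzyme for full effect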
# GSK3B inh = inhibitors of human GSK3beta kinase; GST-GSK3beta kinase, ADP-Glo luminescence, 60 min; stronger effect = lower value; activity score (negative = inhibition), % at 10 µM; actives 0.038% (n = 300,000); AID 2097;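 active means more than half of replicate wells score below -50%, meaning over 50% inhibition versus plate controls; inconclusive means some replicates but at most half score below -50%; inactive means no replicate scores below -50%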;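 further: 0% = median DMSO wells and -100% = median GW8510 positive control wells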
#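 Test system: GST-tagged human GSK3beta kinase, cell-free; evaluation: activity score scaled between in-plate DMSO and GW8510 controls; measured by: ADP-Glo luminescence; incubation: 60 min reaction, RT; benchmarks: DMSO and 20 µM GW8510; reagent: peptide substrate plus 25 µM ATP (final); medium: Tris/MgCl2 kinase buffer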
# ADP-Glo artifact = ADP-Glo luciferase interference, Dyrk1A counter-screen; shares compounds with DYRK1A inh; ADP-Glo luciferase artifact assay, no Dyrk1A, luminescence; AC50, µM (doses to about 12 µM), for the others: at the top dose activity change, negative = inhibition; 1,300 tested, under 10 active;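 active means fitted half-maximal dose AC50 no more than ten times the top valid tested dose, with luminescence dropping as dose rises; inconclusive means poor fit, or flat fit with 30 to 70% inhibition; inactive means the rest, signal increases included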
# An asterisk follows results filed as active; i = inactive; ? = inconclusive; nt = no result given. An excerpt weighted towards active compounds, which were near 0.99% of everything screened.
SMILES,GSK3 alpha inh,AI-2 QS mod,Rce1 inhib,STK33 kinase inh,DYRK1A inh,GSK3B inh,ADP-Glo artifact
CC1Cc2ccccc2N1c1ncnc2nc[nH]c12 (stereo not drawn),47,19,i,14,72*,1,8%
C[C@@H]1O[C@@H](OC[C@@H]2O[C@H](Oc3c(-c4ccc(O)cc4)oc4cc(O)cc(O)c4c3=O)[C@@H](O)[C@H](O)[C@H]2O)[C@H](O)[C@H](O)[C@H]1O,15,nt,nt,3,72*,nt,7%
COc1cccc(/C=C2\Oc3ccc(O)cc3C2=O)c1O,9,23,i,7,50*,-2,-2%
COc1ccc(/C=c2\s/c(=C\C(=O)C(C)(C)C)[nH]c2=O)cc1O,63*,11,i,8,64*,-46,9%
O=C1CCN2C=Nc3cccc4ccc1c2c34,16,34,i,9,73*,-16,12%
CSc1nc(O)c(/C=C2\C=Nc3ccccc32)[nH]1,39,4,i,9,57*,-21,8%
COc1ccc(C(=O)N/C(=C\c2cn(C)c3ccccc23)C(=O)N2CCOCC2)cc1,-1,-5,i,1,2,4,nt
Oc1ccc2ccc3[nH]cnc3c2c1,3,-13,i,9,80*,3,11%
CC(CCc1ccccc1)NC(=O)Cn1cccc1C(=O)c1ccccc1 (stereo not drawn),0,11,i,-2,3,0,nt
Cc1cc(C(=O)NNC(=O)c2cccc(C(F)(F)F)c2)no1,-1,14,i,-4,4,1,nt
COc1cc(-c2cc(=O)c3c(O)c(OC)c(OC)c(O)c3o2)ccc1O,42,19,i,46*,80*,-26,7%
O=C(Cn1nnc(-c2ccccc2)n1)NNC(=O)c1ccccc1,-3,3,i,0,nt,4,nt
COC(=O)[C@]1(CC(C)C)N[C@H](c2ccc(-c3cccc(Cl)c3)cc2)[C@@H]2C(=O)N(C)C(=O)[C@@H]21,-2,25,i,1,56*,-1,9%
O=C1CSC(c2cn(-c3ccccc3)nc2-c2cc3ccccc3o2)N1Cc1ccccc1 (stereo not drawn),-3,2,i,3,4,-3,nt
Cc1ccc(CSc2nnc(-c3ccco3)n2N)cc1,1,-71,i,1,-1,-1,nt
O=C(CN1CCOCC1)N1CCOCC1,nt,nt,nt,nt,-2,nt,nt
O=C(Nc1nc(-c2ccc3c(c2)OCCO3)cs1)c1ccco1,1,-6,i,1,73*,-2,6%
COc1ccc(/C=C2\SC(N)=NC2=O)cc1,-1,8,i,-23,83*,3,9%
Cc1ccc(CNC(=O)c2cc3c(=O)n(C)c4ccccc4c3n2C)o1,nt,13,i,-1,62*,1,7%
COc1ccc(S(=O)(=O)N2CCc3ccccc32)cc1C(=O)NC1(C)CCS(=O)(=O)C1 (stereo not drawn),2,nt,nt,0,-1,nt,nt
O=C(Nc1ccc2cn[nH]c2c1)c1c(Cl)cccc1Cl,9,21,i,8,51*,-1,10%
CC1(C)OC(=O)N(c2ccccc2)C12C=Cc1c(ccc3ccccc13)O2 (stereo not drawn),-1,7,i,-1,12,-1,nt
O=S1(=O)N=C(N(Cc2cccs2)c2ccc(O)cc2)c2ccccc21,0,17,i,1,73*,-3,7%
Cc1cccn2c(=O)c3cc(C(=O)NCCN4CCOCC4)c(=N)n(Cc4ccc(F)cc4)c3nc12,-2,11,i,0,5,-1,nt
COc1ccc2c(c1)[nH]c1c(Cl)ncnc12,nt,22,i,nt,65*,-10,11%
SMILES,GSK3 alpha inh,AI-2 QS mod,Rce1 inhib,STK33 kinase inh,DYRK1A inh,GSK3B inh,ADP-Glo artifact
CC(C)[C@@H](CSc1ccccc1)N1CCN(Cc2ccccc2)CCC1=O,-1,20,i,-3,3,0,nt
COc1ccc2nc(C)c3c(c2c1)OC(C(C)(Cl)Br)C3 (stereo not drawn),1,34,i,1,79*,0,10%
O=C(COc1ccc(Br)cc1)Nc1ccccc1C(=O)NC1CC1,0,53,i,0,12,-2,nt
Cc1ccc(-c2nnc(NC(=O)c3ccc([N+](=O)[O-])o3)o2)c(C)c1,nt,?,i,nt,30,0,nt
COc1cc(C(C)=O)ccc1Oc1ncnc2c1cnn2-c1ccccc1,-1,23,i,1,62*,2,8%
COc1ccccc1C1CCN(c2cc(O)ccc2[N+](=O)[O-])CC1,6,11,i,5,54*,-1,10%
CCOC(=O)c1ccc(CNC(=O)C2CCC(=O)N(CCc3ccccc3)C2)o1 (stereo not drawn),-1,6,i,1,-3,1,nt
NC(=O)C1CCN(c2nc(-c3cccs3)cs2)CC1,0,nt,nt,0,5,nt,nt
Cc1ccc(CNC(=O)/C=C/c2c(Cl)cccc2Cl)cc1,-2,25,i,0,-5,-4,nt
Cc1c(C(=O)OCC(=O)N(C)c2ccccc2)oc2ccccc12,0,7,i,0,3,0,nt
Cc1sc(NC(=O)c2ccco2)nc1-c1ccccc1,-3,4,i,3,52*,4,10%
Cc1cccc(C(=O)Nc2nnc(S(=O)(=O)N(C)Cc3ccco3)s2)c1,1,10,i,-1,-1,1,nt
COc1ccc2c(Cl)c(C(=O)N/N=C3\CCCC(=O)C3)sc2c1,4,42,i,1,81*,1,11%
Cc1c(-c2ccccc2)cnc2c(C)cccc12,-1,1,i,-2,nt,0,nt
COc1c2c(cc3oc(=O)ccc13)OC(C)(C)C=C2,3,7,i,2,40,-2,nt
COc1ccc2c(c1)CCc1sc(NC(=O)c3ccco3)nc1-2,-1,3,i,2,68*,-7,7%
O=C(NCc1ccc(Cl)cc1)C1CCN(C(=O)c2ccc(Cl)cc2)CC1,nt,nt,nt,nt,10,nt,nt
NS(=O)(=O)c1cccc(NC(=O)COC(=O)Cc2ccc(S(=O)(=O)N3CCOCC3)s2)c1,nt,nt,nt,nt,-5,nt,nt
CCOC(=O)C1=C(C2=CCCCC2)c2ccc(OC)cc2N(S(=O)(=O)C(F)(F)F)C1C(=O)OCC (stereo not drawn),nt,nt,nt,nt,-1,nt,nt
Cc1nnc(SCCn2c(N3CCC(Cc4ccccc4)CC3)nc3c2c(=O)[nH]c(=O)n3C)s1,0,16,i,-2,nt,1,nt
COc1cccc(-c2nnc3sc(C4CCCCC4)nn23)c1,20,9,i,-1,53*,-28,6%
